Results: ChEMBL document CHEMBL3826951, “Discovery of Benzocycloalkane Derivatives Efficiently Blocking Bacterial Virulence for the Treatment of Methicillin-Resistant S. aureus (MRSA) Infections by Targeting Diapophytoene Desaturase (CrtN)” (J Med Chem, 2016)
Values after ≈ are worked out from the molar mass of the structure shown.

Assays:
[1] = target: T1, 4,4'-diapophytoene desaturase (4,4'-diaponeurosporene-forming) (Staphylococcus aureus (strain Newman), UniProt O07855); assay: Inhibition of diapophytoene desaturase in Staphylococcus aureus Newman assessed as reduction in staphyloxanthin pigment formation after 48 hrs by spectrophotometry; set-up: species or system Staphylococcus aureus subsp. aureus str. Newman
T1 sequence (O07855 whole entry): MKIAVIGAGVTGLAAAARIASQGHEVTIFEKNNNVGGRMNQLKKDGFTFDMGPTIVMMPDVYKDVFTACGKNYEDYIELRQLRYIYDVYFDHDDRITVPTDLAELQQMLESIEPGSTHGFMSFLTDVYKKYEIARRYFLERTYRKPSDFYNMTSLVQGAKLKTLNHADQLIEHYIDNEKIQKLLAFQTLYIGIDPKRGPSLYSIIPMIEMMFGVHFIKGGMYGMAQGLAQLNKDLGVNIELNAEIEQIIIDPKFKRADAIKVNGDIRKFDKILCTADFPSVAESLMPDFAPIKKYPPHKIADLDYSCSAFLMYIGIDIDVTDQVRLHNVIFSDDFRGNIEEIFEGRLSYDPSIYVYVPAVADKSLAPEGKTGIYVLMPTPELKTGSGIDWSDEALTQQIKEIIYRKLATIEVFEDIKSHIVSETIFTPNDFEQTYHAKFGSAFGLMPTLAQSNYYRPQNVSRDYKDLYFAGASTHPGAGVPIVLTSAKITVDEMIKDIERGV

[2] = system: Trichophyton rubrum; assay: Antifungal activity against naftifine-sensitive Trichophyton rubrum after 7 days by serial dilution method; assay type: functional
Method in brief: (§1)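 Broth serial dilution in 96-well plates per NCCLS recommendations. Medium: RPMI 1640 buffered with 0.165 M MOPS. Fungi were ATCC strains or clinical isolates.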

[3] = system: Trichophyton verrucosum; assay: Antifungal activity against naftifine-sensitive Trichophyton verrucosum after 7 days by serial dilution method; assay type: functional; method in brief: as §1
[4] = system: Nannizzia gypsea; assay: Antifungal activity against naftifine-sensitive Microsporum gypseum after 7 days by serial dilution method; assay type: functional; method in brief: as §1
[5] = system: Trichophyton mentagrophytes; assay: Antifungal activity against naftifine-sensitive Trichophyton mentagrophytes after 7 days by serial dilution method; assay type: functional; method in brief: as §1

For `c1ccc(CCCOCc2ccc3c(c2)CCCCC3)cc1`, the IC50 [1] was > 20000 nM.

`C(/C=C/c1ccccc1)=C\COCc1ccc2c(c1)CCCCC2` was tested, and the IC50 [1] was > 20000 nM.

With `C(=C\c1ccccc1)/CNCc1ccc2c(c1)CCCCC2` the IC50 [1] was > 10000 nM.

In the case of `CN(C/C=C/c1ccccc1F)Cc1ccc2c(c1)CCCCC2`, the IC50 [1] is reported as 246 nM.

`CN(C/C=C/C=C/c1ccccc1)Cc1ccc2c(c1)CCCCC2` gave an IC50 [1] of 12.2 nM.

`OC(Cn1cncn1)(Cn1cncn1)c1ccc(F)cc1F` [FLUCONAZOLE] was tested, and the “MIC=<80” value [2] was 1 µg/mL (≈ 3.27 µM), the “MIC=<80” value [3] was 2 µg/mL (≈ 6.53 µM) and the “MIC=<80” value [4] was 8 µg/mL (≈ 26.1 µM). For the same molecule, the “MIC=<80” value [5] was 2 µg/mL (≈ 6.53 µM).

For `CC(C)N(C/C=C/c1ccccc1)Cc1ccc2c(c1)CCCCC2`, the IC50 [1] was > 10000 nM.

Work on `Cc1ccc(/C=C/CN(C)Cc2ccc3c(c2)CCCCC3)cc1` yielded an IC50 [1] of 31 nM.

`CCN(C/C=C/c1ccccc1)Cc1ccc2c(c1)CCCCC2` was tested, and the IC50 [1] was > 1250 nM.

In the case of `CN(C/C=C/Cc1ccccc1)Cc1ccc2c(c1)CCCCC2`, the IC50 [1] is reported as > 10000 nM.

With `CN(C/C=C/c1ccccc1)Cc1cccc2c1CCCCC2` the IC50 [1] was > 10000 nM.

In the case of `CN(C/C=C/C1CCCCC1)Cc1ccc2c(c1)CCCCC2`, the IC50 [1] is reported as > 10000 nM.

`CN(C/C=C/c1ccc([N+](=O)[O-])cc1)Cc1ccc2c(c1)CCCC2` showed an IC50 [1] of 94.5 nM.

For `C(=C\c1ccccc1)/COCc1ccc2c(c1)CCCCC2`, the IC50 [1] was > 20000 nM.

`CN(C/C=C/c1ccccc1)Cc1ccc2c(c1)CCCCC2` was tested, and the IC50 [1] was 202 nM.

Molecule `CN(C/C=C/c1ccc(Cl)cc1)Cc1ccc2c(c1)CCCCC2` has an IC50 [1] of 8.8 nM.

With `CN(C/C=C/c1ccccc1)Cc1cccc2c1CCC2` the IC50 [1] was > 2500 nM.

In the case of `CN(C/C=C/c1ccccc1)Cc1cccc2c1CCCC2`, the IC50 [1] is reported as > 1000 nM.

With `CN(C/C=C/c1ccc([N+](=O)[O-])cc1)Cc1ccc2c(c1)CCCCC2` the IC50 [1] was 12.4 nM.

`CN(CCCc1ccccc1)Cc1ccc2c(c1)CCCCC2` was tested, and the IC50 [1] was > 10000 nM.
